From article PMC6901019 (Antiviral research, 2019)
pEC50, pIC50, pKd: −log10 of the molar value. Like-named read-outs stand apart in the source and are kept apart here.

Assays:
HIV-1 = conditions: cited from earlier work
HIV-1 CA CTD = HIV-1 CA CTD (Human immunodeficiency virus type 1 group M subtype B, UniProt P12493); experiment: HTRF-based CAI binding competition assay; conditions: for inhibition at 50 µM: read-out: inhibition of CA CTD-CAI HTRF signal
C8166 cells = experiment: MTT cytotoxicity assay; format: cell-based, Human; conditions: 3 days
Summary of the method: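 C8166 T cells were maintained in RPMI 1640 with 10% FBS, penicillin and streptomycin. They were seeded at 4×10^4/well with serially diluted test compound and kept at 37°C, 5% CO2. Viability was measured by MTT after 3 days, and the 50% cytotoxic concentration was calculated.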

[1] = tested on: Gag polyprotein processing; experiment: Anti-p24 western blot of infected MT-4 cell lysates; format: cell-based; conditions: MT-4 cells, 3 days of HIV-1IIIB replication, anti-p24 immunoblotting
WT CA protein = WT CA protein (Human immunodeficiency virus type 1 group M subtype B, UniProt P12493); experiment: In vitro CA assembly assay; format: biochemical, HIV-1; conditions: 50 μM CA-WT, NaCl-dependent assembly, OD 350 nm
Summary of the method: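 Full-length WT CA (E. coli, pET11a) was dialysed into 50 mM sodium phosphate, pH 8.0, and mixed with test compound in 500 μl of that buffer. Assembly was started by adding 500 μl of the same buffer containing 4 M NaCl, pH 8.0. OD350 was read every 20 s for 30 min.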

[2] = molecular target: CAI-biotin peptide (biotinylated capsid assembly inhibitor peptide); experiment: BLI
[3] = molecular target: GST-tagged HIV-1 capsid C-terminal domain (GST-CA CTD) (HIV-1); experiment: AlphaScreen or HTRF

## Cc1ccnc(SCc2nc3ccccc3s2)n1 [BMMP]
HIV-1; ref Urano et al., 2011
  pEC50: 4.30 to 4.70

## Cc1ccc(NC(=O)NCCSCc2ccc(CN(C)C)o2)cc1Cl [CAP-1]
HIV-1; ref Tang et al. 2003
  pEC50: ~4.15

## CO[C@H]1[C@H](OC(=O)c2ccc(C)[nH]2)[C@H](O)[C@@H](Oc2ccc3c(O)c(NC(=O)c4c[nH]c(C(=O)Nc5c(O)c6ccc(O[C@H]7OC(C)(C)[C@@H](OC)[C@H](OC(=O)c8ccc(C)[nH]8)[C@@H]7O)c(C)c6oc5=O)c4C)c(=O)oc3c2C)OC1(C)C [Coumermycin A1]
HIV-1; ref Chen et al., 2016, Vozzolo et al. 2010
  pEC50: 5.10

## O=c1c2ccccc2[se]n1-c1ccccc1 [Ebselen]
HIV-1 CA CTD
  inhibition at 50 µM: < 3.2%
HIV-1; ref Thenin-Houssier et al., 2016
  pEC50: 5.47

## C[C@H](CCC(=O)NCC(=O)O)[C@H]1CC[C@H]2[C@@H]3CC[C@@H]4C[C@H](O)CC[C@]4(C)[C@H]3C[C@H](O)[C@]12C [GDC, glycodeoxycholate]
HIV-1 CA CTD
  inhibition at 50 µM: < 20%
HIV-1; ref Lampel et al., 2015
  pEC50: 5.51

## Cc1[nH]c2ccccc2c1CC(=O)N[C@@H](Cc1ccccc1)C(=O)N(C)c1ccccc1 [PF-3450074 (PF74)]
HIV-1; ref Blair et al., 2010, Shi et al., 2011
  pEC50: 6.22 to 6.52

## C[C@H](CCC(=O)NCCS(=O)(=O)O)[C@H]1CC[C@H]2[C@@H]3[C@H](O)C[C@@H]4C[C@H](O)CC[C@]4(C)[C@H]3C[C@H](O)[C@]12C [TA, taurocholic acid]
HIV-1 CA CTD
  inhibition at 50 µM: < 20%

## Cc1cc(C=C2C(=O)C=CC2=O)cc(C)c1O [TX-1918]
HIV-1 CA CTD; compound at 50 μM
  inhibition of CA CTD-CAI HTRF signal: > 70%
C8166 cells
  CC50: 20.8 µM
[1]
  effect on CA p24 production / Gag Pr55 processing: significant reductions in proteolyzed CA p24 with increasing concentrations
WT CA protein
  effect on in vitro CA assembly: inhibited CA assembly in vitro

## CC(=O)Nc1cccc(-n2c(=O)n(C3CC3)c(=O)c3c(Nc4ccc(I)cc4F)n(C)c(=O)c(C)c32)c1 [trametinib]
HIV-1 CA CTD
  inhibition at 50 µM: < 3.2%

## GST-tagged HIV-1 capsid C-terminal domain (GST-CA CTD) (domain or fragment)
[2]
  pKd: 8.15
  koff: 0.000152 s⁻¹

## untagged CAI peptide (capsid assembly inhibitor)
[3]
  pIC50: 5.19
